Source: PMC6331054 (Bioorganic & medicinal chemistry, 2018)

Assays:
[1] = target: T1, recombinant chicken RALDH2 (Gallus gallus, UniProt O93344); experiment: Fluorescence-based NADH assay of RALDH activity with retinaldehyde as substrate; type: biochemical
T1 sequence (O93344 1-518): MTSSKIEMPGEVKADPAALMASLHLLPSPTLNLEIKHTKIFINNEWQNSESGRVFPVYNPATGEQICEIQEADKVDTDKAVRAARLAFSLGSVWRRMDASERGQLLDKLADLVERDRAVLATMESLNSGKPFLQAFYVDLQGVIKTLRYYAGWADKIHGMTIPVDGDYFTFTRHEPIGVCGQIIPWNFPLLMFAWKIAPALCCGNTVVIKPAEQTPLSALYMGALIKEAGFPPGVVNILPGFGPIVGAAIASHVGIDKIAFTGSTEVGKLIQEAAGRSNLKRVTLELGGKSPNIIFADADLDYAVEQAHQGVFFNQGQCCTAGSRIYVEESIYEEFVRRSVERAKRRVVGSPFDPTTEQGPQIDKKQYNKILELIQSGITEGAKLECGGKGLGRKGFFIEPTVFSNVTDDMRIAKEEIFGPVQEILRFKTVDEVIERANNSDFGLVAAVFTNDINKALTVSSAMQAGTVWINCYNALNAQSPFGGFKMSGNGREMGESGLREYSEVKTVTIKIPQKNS

[2] = target: T2, recombinant human mitochondrial ALDH2 (hALDH2) (Homo sapiens, UniProt P05091); type: biochemical; conditions: read-out: KI (Morrison); Morrison equation; ALDH2 4.43 μM
T2 sequence (P05091 18-517): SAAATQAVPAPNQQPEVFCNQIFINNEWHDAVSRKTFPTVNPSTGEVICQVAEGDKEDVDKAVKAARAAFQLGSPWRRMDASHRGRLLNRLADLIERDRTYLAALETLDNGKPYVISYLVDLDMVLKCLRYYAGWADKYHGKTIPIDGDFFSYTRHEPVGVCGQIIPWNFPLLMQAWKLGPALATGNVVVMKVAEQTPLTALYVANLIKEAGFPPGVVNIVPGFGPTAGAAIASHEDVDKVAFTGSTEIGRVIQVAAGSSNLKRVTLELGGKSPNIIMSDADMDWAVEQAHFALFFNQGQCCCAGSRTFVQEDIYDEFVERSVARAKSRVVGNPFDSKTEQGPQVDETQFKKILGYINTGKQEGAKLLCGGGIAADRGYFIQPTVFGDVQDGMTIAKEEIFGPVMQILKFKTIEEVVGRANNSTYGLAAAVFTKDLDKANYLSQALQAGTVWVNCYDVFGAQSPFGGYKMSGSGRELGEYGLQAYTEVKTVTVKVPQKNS
Procedure, shortened: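 Cobalt-purified recombinant hALDH2 (4.5 μM in Hepes pH 8.5/KCl/EDTA dialysis buffer plus 1 mM TCEP) in 20 mM Hepes pH 8.3, 150 mM KCl, 1 mM EDTA, 2 mM DTT, 5 mM propionaldehyde, 25°C. Pre-incubation 20 min–1 hr with test compound (1–100 μM final) or DMSO; NAD+ (5 mM final) started reaction; NADH at 340 nm for 5 min. KI by Morrison equation; triplicates, 3–5 experiments.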

[3] = target: T3, RALDH2 activity in chick choroid cytosol fractions (Gallus gallus, UniProt O93344); type: biochemical
T3 sequence (O93344 1-518): T1 sequence (O93344 1-518)
Procedure, shortened: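 Choroidal cytosol from control and 4-day recovering chick eyes was pre-incubated 20 min at 37°C with test compound (0–6 μM) or DMSO. Reaction was started with NAD+ (4 mM) and all-trans-retinaldehyde (25 μM), run 30 min at 37°C under dim red light, stopped with ice and methanol. ATRA was quantified by HPLC.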

[4] = target: T4, RALDH2 activity (ATRA synthesis) in living intact chick choroids (Gallus gallus, UniProt O93344); experiment: RALDH2 activity after incubation of living, intact choroids in organ culture; type: cell-based; conditions: organ culture 24 hrs
T4 sequence (O93344 1-518): T1 sequence (O93344 1-518)
Procedure, shortened: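 Choroids from 4-day recovering or contralateral control eyes of male White Leghorn chicks (8 mm posterior punch) were cultured one per well in N2 medium with test compound (methods: 0.01–5 μM; legend: 0.01–10 μM) or DMSO for 24 hrs at 37°C, 5% CO2. Cytosol (100,000g, 1 hr) was incubated with NAD+ and 25 μM all-trans-retinaldehyde for 30 min at 37°C, with methanol stop and HPLC quantification of ATRA.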

[5] = Stability of DAR on storage and under assay conditions; type: physicochemical

Protection of RALDH2 activity by all-trans-retinaldehyde in the pre-incubation ([1]; 250 nM DAR + 250 μM RAL) | RALDH2 activity at enzyme concentrations below the DAR concentration ([1]; DAR 150 nM, RALDH2 46 – 91 nM) | Ki [2] | IC50 [3] | inhibition of RALDH2 activity in control choroid lysates ([3]; 0.10 – 6 μM DAR, 20 min pre-incubation at 37°C, control eyes, vs vehicle) | effect on ATRA synthesis in living, intact choroids from control eyes [4] | light stability ([5]; ambient light) | stability under assay conditions ([5]; dark, 25°C and 37°C) | storage stability ([5]; stored in the dark and at −80°) | SMILES
No protection | completely inhibited | > 100000 nM | 20.7 nM | 92 – 99% | no significant effect | prone to photoisomerization | at least three days | at least three months | CC1=C(/C=C/C(C)=C/C=C/C(C)=C/C(=O)C(Cl)Cl)C(C)(C)CCC1 [DAR, (3E,5E,7E,9E)-1,1-dichloro-4,8-dimethyl-10-(2,6,6-trimethylcyclohex-1-en-1-yl)deca-3,5,7,9-tetraen-2-one]
 |  |  |  |  | no significant effect |  |  |  | O=C(NCCCCCCCCNC(=O)C(Cl)Cl)C(Cl)Cl [WIN 18446, reference compound]
